Columns and labels:
[1] = In vitro drug release / dissolution in PBS buffer; assay type: physicochemical; details: PBS 150 mM, pH 7.4, 37°C, 72 hrs
Summary of the method: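 Release was by dialysis (3500 MWCO bag) into 20 mL PBS. Test powder (1.0 mg) was dispersed in 5 mL PBS at 37°C, or loaded hydrogel (250 μL) was placed in the bag. At set times 3 mL of outer buffer was withdrawn and replaced with fresh buffer. IGUR was quantified by UV absorbance at 309 nm.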

[2] = cited from earlier work
[3] = In vivo pharmacokinetics, plasma concentration by HPLC; design: species or system female Lewis rats; details: female, Lewis, rat, po, 10 mg/kg
Summary of the method: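 Healthy female Lewis rats (150 ± 10 g, 6 weeks) received a single oral 10 mg/kg dose of test compound suspended in 0.5% sodium CMC in water. Heparinized blood was drawn at 10 and 30 min and at 1, 2, 3, 4, 6, 8, 12, 18 and 24 h. Plasma drug was measured by HPLC, and parameters were calculated from the concentration–time curve.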

[4] = tested on: collagen-induced arthritis (CIA) rats; test: Therapeutic efficacy in collagen-induced arthritis; assay type: in vivo, female Lewis rats; details: 10 mg/kg intragastrically daily
Summary of the method: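 Female Lewis rats (150 ± 10 g, 6 weeks) given bovine type II collagen in complete Freund's adjuvant (400 μg collagen s.c.), reboosted day 7 with incomplete adjuvant. Test compound in 0.5% CMC, 10 mg/kg intragastric daily for 21 days; n = 7 per group, untreated CIA and healthy rats as controls. Every 3 days, two researchers record weight, ankle diameter and arthritis index (each paw 0–4, maximum 16).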

[5] = tested on: TNF-α; test: ELISA of TNF-α in serum and synovial homogenate supernatant of CIA rats; assay type: in vivo, female Lewis rats; details: 10 mg/kg intragastrically daily, 21 days
Summary of the method: (§1)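 Female Lewis rats; CIA from bovine type II collagen in complete Freund's adjuvant (400 μg collagen s.c.), boosted day 7 with incomplete adjuvant. Test compound in 0.5% CMC, 10 mg/kg intragastric daily, 21 days; n = 7, untreated CIA and healthy controls. Serum from canthus blood (300 × g, 10 min) and synovial homogenate supernatant (PBS, protease inhibitors) assayed by high-sensitivity ELISA; mean ± SD.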

[6] = tested on: RA-FLS; test: MTS cell proliferation assay; assay type: cell-based, human; details: 48 hr
Summary of the method: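 Primary RA-FLS were grown from explants of patients' synovial tissue in DMEM/20% FBS and used at passages 3–6. Cells were seeded at 3×10³ cells/100 μL and allowed to adhere overnight. They were exposed for 48 h to test compound at 40, 80, 160 or 320 μg/mL in 10% FBS high-glucose DMEM, alongside medium, PBS or blank-gel controls. After MTS for 2 h, absorbance was read at 490 nm, with six replicate wells per group.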

[7] = tested on: IL-1β; test: ELISA of IL-1β in serum and synovial homogenate supernatant of CIA rats; assay type: in vivo, female Lewis rats; details: 10 mg/kg intragastrically daily, 21 days
Summary of the method: as §1

[8] = tested on: IL-6; test: ELISA of IL-6 in serum and synovial homogenate supernatant of CIA rats; assay type: in vivo, female Lewis rats; details: 10 mg/kg intragastrically daily, 21 days
Summary of the method: as §1

[9] = tested on: collagen-induced arthritis (CIA) rats; test: Histological evaluation of ankle joints of CIA rats; assay type: in vivo, female Lewis rats; details: 10 mg/kg intragastrically daily, 21 days
Summary of the method: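 CIA was induced in female Lewis rats (150 ± 10 g, 6 weeks) by s.c. injection of bovine type II collagen emulsified in complete Freund's adjuvant (400 μg collagen), then boosted 7 days later with collagen in incomplete adjuvant. Oral test compound was given in 0.5% CMC for 21 days (n = 7). Right ankles were fixed, decalcified, paraffin-embedded, and stained with H&E and safranin O–fast green. Sections were given a Mankin score (5 grades) over multiple fields. Groups were compared by Mann–Whitney U or ANOVA.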

[10] = tested on: RA-FLS; test: Transwell migration assay; assay type: cell-based, human; details: 320 μg/mL, 48 hrs
Summary of the method: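 RA-FLS (3×10³ cells/100 μL) in serum-free medium were placed in the upper chamber of 8-μm transwells with test compound (40–320 μg/mL). The lower chamber held 10% FBS as chemoattractant. After 48 h at 37°C, non-migrated cells were swabbed off. Underside cells were fixed in 4% paraformaldehyde for 30 min at room temperature, stained with 0.1% crystal violet, and counted in 5 random fields; three independent experiments.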

[11] = tested on: RA-FLS; test: Matrigel transwell invasion assay; assay type: cell-based, human; details: 320 μg/mL, 48 hrs
Summary of the method: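 Transwell inserts were coated with Matrigel diluted in cold serum-free medium (medium:Matrigel 5:1) and incubated overnight. RA-FLS (3×10³ cells/100 μL) in serum-free medium plus test compound (40–320 μg/mL) were placed above 10% FBS for 48 h at 37°C. Invaded cells were fixed in 4% paraformaldehyde, stained with crystal violet, and counted in 5 random fields; three independent replicates.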

Compound: CS(=O)(=O)Nc1cc2occ(NC=O)c(=O)c2cc1Oc1ccccc1 [raw IGUR, Iguratimod]
- dissolution rate (dissolved/released IGUR) [1]: 28.65%
- solubility in aqueous solvents [2]: practically insoluble
- AUC(0-t) [3]: 111 µg·h/mL
- Cmax [3]: 12700 ng/mL
- half-life [3]: 3.7 h
- body weight vs CIA group ([4]; 13th day of administration): significantly higher than in the CIA group
- AI scores vs CIA group ([4]; 16th day of administration): significantly lower than in the CIA group
- serum level of TNF-α vs CIA group [5]: significantly lower than those in the CIA group
- relative cell proliferation ratio ([6]; 160 μg/mL): 83.72 ± 1.41%
- relative cell proliferation ratio ([6]; 320 μg/mL): 80.73 ± 2.14%
- serum level of IL-1β vs CIA group [7]: significantly lower than those in the CIA group
- serum level of IL-6 vs CIA group [8]: significantly lower than those in the CIA group
- H&E histology of ankle joints vs CIA group [9]: less infiltration of inflammatory cells in the synovial tissue and no obvious bone erosion
- Mankin's score vs CIA group ([9]; P < 0.05): significantly lower
- synovitis score vs CIA group ([9]; P < 0.05): significantly lower
- area of ankle cartilage vs CIA group ([9]; saffron O-fixing green staining, Image J, P < 0.05): increased significantly
- relative cell migration ratio [10]: 44.69 ± 1.58%
- relative cell invasion ratio [11]: 44.59 ± 2.24%
